Experiments:
[1] = Compound was tested for antiviral activity against Towne strain of HCMV in a yield reduction assay using HFF cells; format: functional; details: Homo sapiens
Procedure, shortened: (§1)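 HCMV Towne yield reduction in HFF cells, MOI 0.5; progeny titred by end-point dilution and plaque enumeration; IC50 from linear regression of percent inhibition against log drug concentration.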

HFF [2] = test: Compound was tested for antiviral activity against Towne strain of HCMV in a plaque reduction assay using HFF cells; format: functional, cell-based; details: Homo sapiens
[3] = (§2) Compound was tested for inhibition of KB cell growth in quadruplicate assay; format: functional, cell-based; details: Homo sapiens
Procedure, shortened: (§3)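 KB cell proliferation over two control population doublings; crystal violet staining with spectrophotometric quantification of eluted dye; quadruplicate assays; IC50 by linear regression of percent inhibition vs log concentration.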

Human betaherpesvirus 5 [4] = test: Compound was tested for antiviral activity against HCMV in DNA hybridization assay; format: functional, organism-based
Procedure, shortened: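 HCMV replication measured by DNA hybridization; IC50 from linear regression of percent inhibition against log drug concentration.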

Human betaherpesvirus 5 [5] = test: Compound was tested for antiviral activity against HCMV in viral cytopathic effect (CPE) assay; format: functional, organism-based
Procedure, shortened: (§4)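 HCMV viral cytopathic effect scored microscopically as visible virus effects on cells; IC50 derived by linear regression of percent inhibition vs log drug concentration.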

Human alphaherpesvirus 1 = test: Compound was tested for antiviral activity against HSV-1 assayed by ELISA in quadruplicate wells; format: functional, organism-based
Procedure, shortened: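 HSV-1 replication measured by ELISA in quadruplicate wells; IC50 from linear regression of percent inhibition against log drug concentration.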

HFF [6] = test: Compound was tested for visual cytotoxicity on HFF cells unaffected by HCMV at the time of plaque enumeration; format: functional, cell-based; details: Homo sapiens
Procedure, shortened: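 Stationary HFF cells not affected by virus in plaque assay plates inspected microscopically for cytotoxicity at time of plaque enumeration; IC50 by regression of percent inhibition vs log concentration.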

HFF [7] = test: Compound was tested for antiviral activity against wild-type AD169 virus of HCMV in plaque reduction assay using HFF cells; format: functional, cell-based; details: Homo sapiens
HFF [8] = test: Compound was tested for antiviral activity against wild-type Towne virus of HCMV in plaque reduction assay using HFF cells; format: functional, cell-based; details: Homo sapiens
HFF [9] = test: Compound was tested for antiviral activity against C-4 Towne virus of HCMV in plaque reduction assay using HFF cells; format: functional, cell-based; details: Homo sapiens
HFF [10] = test: Compound was tested for antiviral activity against 2916 type AD169 virus of HCMV in plaque reduction assay using HFF cells; format: functional, cell-based; details: Homo sapiens
KB = test: as §2; format: functional, cell-based; details: Homo sapiens; procedure, shortened: as §3
HFF [11] = test: Compound was tested for antiviral activity against AD169 strain of HCMV in a plaque reduction assay using HFF cells; format: functional, cell-based; details: Homo sapiens
[12] = Compound was tested for inhibition of MOLT 4 cells.; format: functional, cell-based, Homo sapiens
Procedure, shortened: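 Cytotoxicity in MOLT 4 cells (human T-cell lymphocytic leukemia line). IC50 from linear regression of percent inhibition against log drug concentration; >100 µM means IC50 was not reached at the highest concentration tested.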

Human betaherpesvirus 5 [13] = test: Compound was tested for antiviral activity against HCMV in viral cytopathic effect(CPE) assay; format: functional, organism-based; procedure, shortened: as §4
HFF [14] = test: (§5) Compound was tested for antiviral activity against C-4 Towne strain of HCMV in yield reduction assay using HFF cells; format: functional; details: Homo sapiens
HFF [15] = test: (§6) Compound was tested for antiviral activity against wild-type Towne strain of HCMV in yield reduction assay using HFF cells; format: functional; details: Homo sapiens; procedure, shortened: as §1
HFF [16] = test: as §6; format: functional, cell-based; details: Homo sapiens; procedure, shortened: as §1
HFF [17] = test: (§7) Compound was tested for antiviral activity against 2916 AD169 strain of HCMV in yield reduction assay using HFF cells; format: functional; details: Homo sapiens
HFF [18] = test: (§8) Compound was tested for antiviral activity against wild-type AD169 strain of HCMV in yield reduction assay using HFF cells; format: functional; details: Homo sapiens
HFF [19] = test: as §5; format: functional, cell-based; details: Homo sapiens
HFF [20] = test: as §8; format: functional, cell-based; details: Homo sapiens
HFF [21] = test: as §7; format: functional, cell-based; details: Homo sapiens
HFF [22] = test: Compound was tested for antiviral activity against AD169 strain of HCMV in a plaque assay using HFF cells; format: functional, cell-based; details: Homo sapiens
HFF [23] = test: Compound was tested for antiviral activity against wild-type Towne virus of HCMV in yield reduction assay using HFF cells; format: functional, cell-based; details: Homo sapiens; procedure, shortened: as §1
HFF [24] = test: Compound was tested for antiviral activity against C-4 Towne virus of HCMV in yield reduction assay using HFF cells; format: functional, cell-based; details: Homo sapiens
HFF [25] = test: Compound was tested for antiviral activity against 2916 strain of HCMV in plaque reduction assay using HFF cells; format: functional, cell-based; details: Homo sapiens

| Compound | IC90 [1] [µM] | IC50 (HFF [2]) [µM] | IC50 [3] [µM] | IC50 (Human betaherpesvirus 5 [4]) [µM] | IC50 (Human betaherpesvirus 5 [5]) [µM] | IC50 (Human alphaherpesvirus 1) [µM] | IC50 (HFF [6]) [µM] | IC50 (KB) [µM] | IC50 [12] [µM] | other results |
| --- | --- | --- | --- | --- | --- | --- | --- | --- | --- | --- |
| OC[C@H]1O[C@@H](n2c(Cl)nc3cc(Cl)c(Cl)cc32)[C@H](O)[C@@H]1O | 1.3 | 2.8 | 210 | – | – | – | – | – | – | – |
| CC(=O)OC1[C@@H](OC(C)=O)CO[C@H]1n1c(Cl)nc2cc(Cl)c(Cl)cc21 (stereo partly drawn) | 0.1 | 0.25 | 45 | 0.33 | 0.1 | > 100 | 41 | – | – | – |
| O[C@@H]1COC(n2c(Br)nc3cc(Cl)c(Cl)cc32)[C@@H]1O (stereo partly drawn) | 0.06 | 0.24 | – | 0.23 | 0.05 | 50 | 32 | 50 | 47 | IC50 (HFF [7]): 0.03 µM; IC50 (HFF [8]): 0.23 µM; IC50 (HFF [9]): 12 µM; IC50 (HFF [10]): 0.03 µM; IC50 (HFF [11]): 0.04 µM |
| CC(C)Nc1nc2cc(Cl)c(Cl)cc2n1C1OC[C@@H](O)[C@H]1O (stereo partly drawn) | 5 | 7.9 | – | 0.42 | – | > 100 | > 100 | > 100 | 84 | IC50 (Human betaherpesvirus 5 [13]): 0.8 µM; IC90 (HFF [14]): 8.5 µM; IC90 (HFF [15]): 6.9 µM; IC50 (HFF [11]): 1.8 µM |
| CC(C)Nc1nc2cc(Cl)c(Cl)cc2n1C1OC[C@H](O)[C@@H]1O (stereo partly drawn) | – | – | – | 0.8 | 2.3 | – | – | – | 15 | – |
| O[C@@H]1COC(n2c(Cc3ccccc3S)nc3cc(Cl)c(Cl)cc32)[C@@H]1O (stereo partly drawn) | – | 32 | – | > 10 | > 10 | 65 | 32 | 60 | – | – |
| Nc1nc2c(ncn2COC(CO)CO)c(=O)[nH]1 [GANCICLOVIR] | 1.6 | – | – | 0.88 | – | – | > 100 | > 100 | – | IC50 (HFF [16]): 4.5 µM; IC50 (Human betaherpesvirus 5 [13]): 2 µM; IC90 (HFF [17]): 3.6 µM; IC90 (HFF [18]): 3.3 µM; IC90 (HFF [19]): 4.1 µM |
| O[C@@H]1C(n2c(NC3CC3)nc3cc(Cl)c(Cl)cc32)OC[C@@H]1O (stereo partly drawn) | – | – | – | 2 | 2.3 | – | – | – | 43 | – |
| O[C@@H]1COC(n2c(NC3CC3)nc3cc(Cl)c(Cl)cc32)[C@@H]1O (stereo partly drawn) | 6.8 | 19 | > 100 | 0.26 | 0.6 | > 100 | > 100 | – | 132 | IC90 (HFF [14]): 5 µM; IC90 (HFF [15]): 10 µM |
| O[C@@H]1COC(n2c(Cl)nc3cc(Cl)c(Cl)cc32)[C@@H]1O (stereo partly drawn) | 0.12 | 0.24 | 60 | 0.1 | 0.1 | > 100 | 32 | – | – | – |
| CC(C)Nc1nc2c(Cl)c(Cl)c(Cl)cc2n1C1OC[C@H](O)[C@@H]1O (stereo partly drawn) | – | – | – | 0.15 | 0.8 | – | – | – | – | – |
| CC(C)Nc1nc2c(Br)c(Cl)c(Cl)cc2n1C1OC[C@@H](O)[C@H]1O (stereo partly drawn) | – | – | – | 0.16 | 1 | – | – | – | 13 | – |
| CC(C)Nc1nc2cc(Cl)c(Cl)cc2n1C1O[C@@H](CO)[C@H](O)[C@@H]1O (stereo partly drawn) | 0.6 | – | 65 | 0.1 | – | > 100 | > 100 | – | – | IC50 (HFF [20]): 0.33 µM; IC90 (HFF [14]): 0.7 µM; IC90 (HFF [15]): 0.59 µM; IC50 (HFF [21]): > 100 µM; IC50 (HFF [22]): 0.45 µM |
| OC[C@H]1O[C@@H](n2c(Br)nc3cc(Cl)c(Cl)cc32)[C@H](O)[C@@H]1O | 0.2 | 0.7 | – | 0.52 | 0.3 | 130 | 118 | > 100 | – | IC50 (HFF [7]): 0.34 µM; IC50 (HFF [8]): 1.7 µM; IC50 (HFF [23]): 0.3 µM; IC50 (HFF [9]): 31 µM; IC90 (HFF [24]): 8 µM; IC50 (HFF [25]): 0.41 µM |
| CC(=O)OC1[C@@H](OC(C)=O)CO[C@H]1n1c(Br)nc2cc(Cl)c(Cl)cc21 (stereo partly drawn) | 0.05 | 0.22 | 60 | 0.21 | 0.05 | > 100 | 59 | – | – | IC50 (HFF [11]): 0.05 µM |
